One may read the EC50 as the concentration giving half of the maximal effect. By IC50 is commonly meant the midpoint of a concentration-inhibition curve. Usually CC50 stands for the concentration that lowers cell viability or growth by half.

For one series, the target named is T1, Procathepsin L (Homo sapiens, UniProt P07711). Briefly: Inhibition of human recombinant Cathepsin L assessed as ratio of Kinact/Kiapp using Z-FR-AMC as substrate inubated for 30 mins by fluorometric assay.
Conditions: not given
Target sequence in this assay (P07711 114-333 limits assumed): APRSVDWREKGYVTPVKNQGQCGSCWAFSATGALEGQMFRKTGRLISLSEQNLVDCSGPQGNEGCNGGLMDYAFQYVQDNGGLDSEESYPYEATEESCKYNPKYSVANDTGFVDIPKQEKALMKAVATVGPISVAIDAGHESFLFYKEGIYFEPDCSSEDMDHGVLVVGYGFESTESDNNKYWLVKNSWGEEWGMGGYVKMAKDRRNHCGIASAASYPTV
`COC1=CC(=O)N(C(=O)/C=C/[C@H](C)NC(=O)[C@H](CC(C)C)NC(=O)[C@H](CC2CCCCC2)NC(=O)C2CCN(C)CC2)[C@H]1Cc1c[nH]c2ccccc12`: the Ratio was 1.93 10^5/s/M.

For the next series, the target named is T2, Cathepsin B (Homo sapiens, UniProt P07858). Briefly: Inhibition of human recombinant Cathepsin B assessed as ratio of Kinact/Kiapp using Z-FR-AMC as substrate inubated for 30 mins by fluorometric assay.
Conditions: not given
In a few lines:
(§1)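 Human CatL, human CatB or mouse CatL at 1 nM, at 25 °C in pH 5.5 Na acetate/DTT/EDTA/NaCl buffer. Reactions held 40 μM Z-FR-AMC and 555.56 to 0.01 nM compound, in quadruplicate. Product formation was measured at 6 min intervals for 1 h and normalized to DMSO wells. kobs came from inactivation curves. kinact and KIapp were obtained by nonlinear regression of kobs = kinact[I]/(KIapp + [I]); their ratio was then calculated.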
Consider `COC1=CC(=O)N(C(=O)/C=C/[C@H](C)NC(=O)[C@H](CC(C)C)NC(=O)[C@H](CC2CCCCC2)NC(=O)C2CCN(C)CC2)[C@H]1Cc1c[nH]c2ccccc12`, for which the Ratio is 2.43 10^4/s/M.

A further series addresses T3, Procathepsin L (Mus musculus) (UniProt P06797).
T3 sequence (whole entry): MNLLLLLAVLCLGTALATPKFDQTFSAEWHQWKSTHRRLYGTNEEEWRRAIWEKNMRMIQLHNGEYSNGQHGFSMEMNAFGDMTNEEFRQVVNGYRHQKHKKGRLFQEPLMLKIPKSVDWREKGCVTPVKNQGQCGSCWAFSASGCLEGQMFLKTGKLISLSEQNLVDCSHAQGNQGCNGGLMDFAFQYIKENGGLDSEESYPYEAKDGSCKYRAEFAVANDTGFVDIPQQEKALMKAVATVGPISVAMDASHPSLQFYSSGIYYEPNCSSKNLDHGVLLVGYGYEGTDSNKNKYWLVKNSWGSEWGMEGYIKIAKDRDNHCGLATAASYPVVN
The series is described as follows: Inhibition of mouse Cathepsin L assessed as ratio of Kinact/Kiapp using Z-FR-AMC as substrate inubated for 30 mins by fluorometric assay.
Conditions: not given
Put shortly:
as §1
As to `COC1=CC(=O)N(C(=O)/C=C/[C@H](C)NC(=O)[C@H](CC(C)C)NC(=O)[C@H](CC2CCCCC2)NC(=O)C2CCN(C)CC2)[C@H]1Cc1c[nH]c2ccccc12`, the Ratio is 2.92 10^5/s/M.

A further series addresses T2, Cathepsin B. Briefly: Inhibition of human recombinant Cathepsin B assessed as Kinact using Z-FR-AMC as substrate inubated for 30 mins by fluorometric assay.
Conditions: not given
Regarding `COC1=CC(=O)N(C(=O)/C=C/[C@H](C)NC(=O)[C@H](CC(C)C)NC(=O)[C@H](CC2CCCCC2)NC(=O)C2CCN(C)CC2)[C@H]1Cc1c[nH]c2ccccc12`, the Kinact is 2.09 10^-2/s.

Another series relates to SARS-CoV-2. The series is described as follows: Antiviral activity against SARS-CoV-2 infected in African green monkey Vero E6 cells assessed as inhibition of viral infection pre incubated for 30 minutes followed by viral infection and measured after 72 hrs by Nucblue dye based fluorometric analysis. It is filed as functional, organism-based. The note with it: Severe acute respiratory syndrome coronavirus 2, Vero C1008.
Regarding `COC1=CC(=O)N(C(=O)/C=C/[C@H](C)NC(=O)[C@H](CC(C)C)NC(=O)[C@H](CC2CCCCC2)NC(=O)C2CCN(C)CC2)[C@H]1Cc1c[nH]c2ccccc12`, the EC50 stood at 6070 nM.

The target in the next series is T1, Procathepsin L. The series is described as follows: Inhibition of human recombinant Cathepsin L assessed as Apparent inhibition constant using Z-FR-AMC as substrate […] by fluorometric assay. The note with it: read-out: Ki(app).
Target sequence in this assay (P07711 whole entry): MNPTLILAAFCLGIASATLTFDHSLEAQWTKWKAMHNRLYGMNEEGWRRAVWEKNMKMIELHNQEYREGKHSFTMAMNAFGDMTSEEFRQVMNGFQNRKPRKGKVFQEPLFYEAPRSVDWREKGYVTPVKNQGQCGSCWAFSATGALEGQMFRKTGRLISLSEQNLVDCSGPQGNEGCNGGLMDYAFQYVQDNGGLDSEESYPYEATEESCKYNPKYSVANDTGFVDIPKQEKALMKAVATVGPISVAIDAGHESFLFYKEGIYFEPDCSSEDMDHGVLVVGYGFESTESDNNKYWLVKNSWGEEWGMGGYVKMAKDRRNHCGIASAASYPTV
`COC1=CC(=O)N(C(=O)/C=C/[C@H](C)NC(=O)[C@H](CC(C)C)NC(=O)[C@H](CC2CCCCC2)NC(=O)C2CCN(C)CC2)[C@H]1Cc1c[nH]c2ccccc12`: the Ki stood at 18 nM.

Another series addresses T4, Procathepsin L (Mus musculus, UniProt P06797).
T4 sequence (P06797 whole entry): T3 sequence (whole entry)
The series is described as follows: Inhibition of mouse Cathepsin L assessed as Apparent inhibition constant using Z-FR-AMC as substrate inubated for 30 mins by fluorometric assay. The note with it: read-out: Ki(app). In a few lines: as §1
For `COC1=CC(=O)N(C(=O)/C=C/[C@H](C)NC(=O)[C@H](CC(C)C)NC(=O)[C@H](CC2CCCCC2)NC(=O)C2CCN(C)CC2)[C@H]1Cc1c[nH]c2ccccc12`, the Ki is 29.3 nM.

For a further series, the target named is T5, Cathepsin K (Homo sapiens, UniProt P43235).
T5 sequence (P43235 whole entry): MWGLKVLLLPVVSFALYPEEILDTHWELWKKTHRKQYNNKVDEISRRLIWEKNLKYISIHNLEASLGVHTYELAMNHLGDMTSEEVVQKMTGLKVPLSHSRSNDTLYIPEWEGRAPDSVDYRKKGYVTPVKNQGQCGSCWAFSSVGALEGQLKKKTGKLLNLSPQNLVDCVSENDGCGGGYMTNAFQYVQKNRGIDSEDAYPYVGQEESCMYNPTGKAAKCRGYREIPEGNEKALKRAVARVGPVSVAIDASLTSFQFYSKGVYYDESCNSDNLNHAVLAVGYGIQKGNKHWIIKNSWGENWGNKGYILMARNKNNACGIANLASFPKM
The series is described as follows: Inhibition of human recombinant Cathepsin K assessed remaining activity using Z-FR-AMC as substrate incubated for 30 mins by fluorometric assay.
Conditions: not given
Put shortly: (§2)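 Recombinant human cathepsins: L, B, V and K at 1.11 nM, S at 4.44 nM. Each was preincubated 30 min at 25 °C with 3333 to 0.006 nM compound. Z-FR-AMC was added at 40 μM final. AMC release rate over 0–30 min was compared with DMSO (ex/em 360/460). IC50 from four technical replicates.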
For the compound `COC1=CC(=O)N(C(=O)/C=C/[C@H](C)NC(=O)[C@H](CC(C)C)NC(=O)[C@H](CC2CCCCC2)NC(=O)C2CCN(C)CC2)[C@H]1Cc1c[nH]c2ccccc12`, the IC50 was 0.623 nM.

The target of the next series is T1, Procathepsin L. The series is described as follows: Inhibition of human recombinant Cathepsin L assessed as Kinact using Z-FR-AMC as substrate inubated for 30 mins by fluorometric assay.
Conditions: not given
In a few lines: as §1
Target sequence in this assay (P07711 114-333 limits assumed): as the sequence (P07711 114-333 limits assumed) above
As for `COC1=CC(=O)N(C(=O)/C=C/[C@H](C)NC(=O)[C@H](CC(C)C)NC(=O)[C@H](CC2CCCCC2)NC(=O)C2CCN(C)CC2)[C@H]1Cc1c[nH]c2ccccc12`, the Kinact was 3.47 10^-3/s.

The target in a further series is T6, Cathepsin L2 (Homo sapiens, UniProt O60911).
T6 sequence (O60911 whole entry): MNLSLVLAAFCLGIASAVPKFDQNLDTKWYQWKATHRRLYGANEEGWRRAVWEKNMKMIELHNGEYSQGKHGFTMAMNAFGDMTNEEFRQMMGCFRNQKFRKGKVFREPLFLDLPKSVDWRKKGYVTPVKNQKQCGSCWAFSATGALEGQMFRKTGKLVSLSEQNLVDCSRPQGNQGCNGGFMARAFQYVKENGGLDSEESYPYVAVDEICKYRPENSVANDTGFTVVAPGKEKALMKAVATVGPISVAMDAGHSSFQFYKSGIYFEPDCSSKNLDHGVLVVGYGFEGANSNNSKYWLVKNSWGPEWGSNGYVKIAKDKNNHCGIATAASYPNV
The series is described as follows: Inhibition of human recombinant Cathepsin V assessed remaining activity using Z-FR-AMC as substrate incubated for 30 mins by fluorometric assay.
Conditions: not given
Put shortly:
as §2
As for `COC1=CC(=O)N(C(=O)/C=C/[C@H](C)NC(=O)[C@H](CC(C)C)NC(=O)[C@H](CC2CCCCC2)NC(=O)C2CCN(C)CC2)[C@H]1Cc1c[nH]c2ccccc12`, the IC50 worked out at 20.6 nM.

In a further series the target is T3, Procathepsin L (Mus musculus). Briefly: Inhibition of mouse Cathepsin L assessed as Kinact using Z-FR-AMC as substrate inubated for 30 mins by fluorometric assay.
Conditions: not given
Put shortly: as §1
As to `COC1=CC(=O)N(C(=O)/C=C/[C@H](C)NC(=O)[C@H](CC(C)C)NC(=O)[C@H](CC2CCCCC2)NC(=O)C2CCN(C)CC2)[C@H]1Cc1c[nH]c2ccccc12`, the Kinact is 8.56 10^-3/s.

A further series concerns the target T2, Cathepsin B. Briefly: Inhibition of human recombinant Cathepsin B assessed as Apparent inhibition constant using Z-FR-AMC as substrate inubated for 30 mins by fluorometric assay. The note with it: read-out: Ki(app). In a few lines:
as §1
Turning to `COC1=CC(=O)N(C(=O)/C=C/[C@H](C)NC(=O)[C@H](CC(C)C)NC(=O)[C@H](CC2CCCCC2)NC(=O)C2CCN(C)CC2)[C@H]1Cc1c[nH]c2ccccc12`, the Ki was found to be 861 nM.

A further series relates to Vero C1008. Briefly: Cytotoxicity against cells African green monkey Vero E6 cells incubated for 24 to 72 hrs by alamar blue assay. The note with it: chlorocebus sabaeus, time 24-72 hrs. It is filed as toxicity, cell-based. Put shortly:
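VeroE6 cells in DMEM with 10% FCS were seeded at 5 × 10^4 per well. After adherence, cells were given varying compound concentrations for 24 or 72 h at 37 °C, 5% CO2. Alamar Blue HS was added for a further 2–4 h. Viability was read as fluorescence at ex/em 560/590 nm.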
A general note: The colour change of resazurin is a common sign of viable cells or microbes.
Regarding `COC1=CC(=O)N(C(=O)/C=C/[C@H](C)NC(=O)[C@H](CC(C)C)NC(=O)[C@H](CC2CCCCC2)NC(=O)C2CCN(C)CC2)[C@H]1Cc1c[nH]c2ccccc12`, the CC50 is greater than 100000 nM.

The next series deals with T2, Cathepsin B. The series is described as follows: Inhibition of human recombinant Cathepsin B assessed remaining activity using Z-FR-AMC as substrate incubated for 30 mins by fluorometric assay.
Conditions: not given
Put shortly:
as §2
With `COC1=CC(=O)N(C(=O)/C=C/[C@H](C)NC(=O)[C@H](CC(C)C)NC(=O)[C@H](CC2CCCCC2)NC(=O)C2CCN(C)CC2)[C@H]1Cc1c[nH]c2ccccc12`, the IC50 is 0.278 nM.

The target of a further series is Cathepsin S (Homo sapiens, UniProt P25774). The series is described as follows: Inhibition of human recombinant Cathepsin S assessed remaining activity using Z-FR-AMC as substrate incubated for 30 mins by fluorometric assay.
Chain of Cathepsin S (P25774 whole entry): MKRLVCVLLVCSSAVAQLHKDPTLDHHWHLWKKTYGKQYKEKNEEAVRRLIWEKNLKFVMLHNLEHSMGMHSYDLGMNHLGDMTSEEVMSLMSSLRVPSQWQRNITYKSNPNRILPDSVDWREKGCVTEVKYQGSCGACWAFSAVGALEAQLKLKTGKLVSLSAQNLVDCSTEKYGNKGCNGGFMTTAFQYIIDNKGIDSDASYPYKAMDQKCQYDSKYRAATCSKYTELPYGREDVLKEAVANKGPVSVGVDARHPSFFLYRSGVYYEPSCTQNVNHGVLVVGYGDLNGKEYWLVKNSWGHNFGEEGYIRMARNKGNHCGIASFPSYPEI
Conditions: not given
Put shortly: as §2
On to `COC1=CC(=O)N(C(=O)/C=C/[C@H](C)NC(=O)[C@H](CC(C)C)NC(=O)[C@H](CC2CCCCC2)NC(=O)C2CCN(C)CC2)[C@H]1Cc1c[nH]c2ccccc12`, for which the IC50 stood at 0.304 nM.

The values are drawn from ChEMBL document CHEMBL5154645, “Potent Anti-SARS-CoV-2 Activity by the Natural Product Gallinamide A and Analogues via Inhibition of Cathepsin L” (J Med Chem, 2022).
